Screening data as filed in PubChem.
TAAR1 ag: human TAAR1 agonists, primary screen, Fluo-8 calcium fluorescence, CHO RD-HGA16 cells | vehicle wells 0%, saturating PEA agonist 100% | activation, % at 3 µM | 360,000 tested, 0.99% active;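 active = activation above the mean activation of all test compounds in the run plus 3 SD, cut at about 38% in these data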
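Test system: RD-HGA16 (CHO) cells co-expressing Gα16 and hTAAR1 | Doses: Single dose, 3 µM | Schedule: 17-24 h seeding, 75 min 37 °C dye, 30 min RT | Evaluation: % activation from peak over basal fluorescence ratio, DMSO-to-PEA scaled | Technique: Kinetic Fluo-8 calcium fluorescence | Benchmarks: Low control DMSO, high control PEA (EC100)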
OX1R antag-1: OX1R (HCRTR1) antagonists, primary screen, fluorescence, CHO/OX1R cells, Fluo-8 calcium, orexin A; Orexin/Hypocretin receptor type 1 (Homo sapiens), O43613; Fluo-8 calcium fluorescence; inhibition, % at 5 µM; 330,000 tested, 0.43% active; AID 434989, 2010;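 active = inhibition above its plate's threshold, mean inhibition of all tested compounds on the plate plus 3 SD, cut at about 37% in these data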;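 note: 0% = orexin A challenge wells and 100% = SB-334867-A antagonist wells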
TAAR1 antagonist: human TAAR1 antagonists, primary screen, Fluo-8 calcium fluorescence, CHO RD-HGA16 cells | Trace amine-associated receptor 1 (Homo sapiens), Q96RJ0 | antagonist | inhibition, % at 3 µM | 360,000 tested, 1.5% active;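 active = inhibition above a per-plate cutoff, the mean inhibition of test compounds on that plate plus 3 SD, cut at about 49% in these data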;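 note: 0% = DMSO plus EC80 beta-PEA response and 100% = DMSO alone without agonist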
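Test system: RD-HGA16 CHO cells with stable hTAAR1 and Gα16 / Probe or stimulus: EC80 β-phenethylamine stimulus / Times: seeding 17-24 h prior, 75-min 37 °C, 30-min RT dye loading / Detection: Fluo-8 calcium-sensitive fluorescence / Read-out basis: % inhibition scaled between DMSO and EC80 PEA controls / Repeats: singlicate, one well per test compound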
GPR7 antagonist: GPR7 receptor antagonists, primary screen, cell-based, fluorescence, single concentration. Neuropeptides B/W receptor type 1 (Homo sapiens), P48145. GPR7-expressing cells, fluorescence antagonist assay. inhibition, % at 4.4 µM. 290,000 tested, 1.1% active. AID 1861, 2009; in the data active = inhibition above about 16%, passing the limit was not always enough;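 note: cells stimulated with the agonist NPW; 0% = agonist with vehicle and 100% = vehicle without agonist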
Target sequence (P48145 whole entry, looked up): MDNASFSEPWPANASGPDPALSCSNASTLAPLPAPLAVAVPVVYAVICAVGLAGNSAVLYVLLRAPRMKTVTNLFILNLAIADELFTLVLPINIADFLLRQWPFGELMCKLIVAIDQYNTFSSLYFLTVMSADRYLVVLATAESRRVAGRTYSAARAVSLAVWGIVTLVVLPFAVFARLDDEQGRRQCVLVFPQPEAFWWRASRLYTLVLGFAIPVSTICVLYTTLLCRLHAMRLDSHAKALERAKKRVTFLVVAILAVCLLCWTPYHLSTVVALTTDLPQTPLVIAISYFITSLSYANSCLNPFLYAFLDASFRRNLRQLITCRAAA
OX1R antag-2: antagonists of human orexin 1 receptor (OX1R); Orexin/Hypocretin receptor type 1 (Homo sapiens), O43613; AID 485270, 2010; inhibition, % at 6.6 µM; OX1R-expressing cells, FRET antagonist read-out; 330,000 tested, 1.8% active; in the data active = inhibition mostly above about 38%, no sharp cut-off; inactive = mostly below about 40%;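 note: 0% = agonist challenge alone and 100% = reference antagonist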
CHO parental Ca: ATP-evoked calcium signal inhibitors, parental CHO, primary screen, counter-screen for OX1R antagonist project, cell-based, fluorescence, Fluo-8 calcium dye; parental CHO-K1, ATP-induced calcium, Fluo-8 fluorescence; inhibition, % at 5.6 µM; 330,000 tested, 0.63% active;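 active = inhibition above that plate's mean sample inhibition plus 3 SD, cut at about 26% in these data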;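 note: 0% = ATP-challenged DMSO wells and 100% = DMSO wells without ATP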
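test system = CHO parental line | reagent = ATP stimulus | measured by = intracellular calcium via Fluo-8 no-wash fluorescent dye | control set = ATP and no-ATP DMSO wells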
Numbers without * were called inactive. Hits are enriched below; roughly 4.6% of the tested compounds scored in any of these assays.

How did COC(=O)[C@]12C[C@H](CC(=O)N3CCN(C(=O)C4CC4)CC3)C(=O)N(Cc3ccccc3)C1=C[C@H](C(C)(C)C)O[C@@H]2C do in these assays?
TAAR1 ag: 2; TAAR1 antagonist: 5

How did COc1ccc(-c2csc(NC(=O)[C@H](C)N3C(=O)C4CC=CCC4C3=O)n2)cc1OC (some centres undefined) do in these assays?
TAAR1 ag: 16; OX1R antag-1: 11; TAAR1 antagonist: 47; OX1R antag-2: 20; CHO parental Ca: 2

Results for O=C1N=C(N2CCOCC2)S/C1=C\c1ccncc1 ?
TAAR1 ag: 2; OX1R antag-1: 0; TAAR1 antagonist: -30; GPR7 antagonist: -15; OX1R antag-2: 39*; CHO parental Ca: 3

How did CCc1nc2ccc(C(=O)NCc3cccs3)cn2c1N(CC)CCN(C)C do in these assays?
TAAR1 ag: 3; TAAR1 antagonist: -17

Results for CC(C)C[C@H]1CN(CCCC[C@H]2CNC(=O)C(=O)N2CCC2CCCCC2)C(=O)C(=O)N1CC1CCCCC1 ?
TAAR1 ag: 0; TAAR1 antagonist: -4

Results for COC(=O)[C@]12CCCCC=C1N(Cc1ccc3c(c1)OCO3)C(=O)[C@H](CC(=O)NCc1ccc(OC)c(OC)c1)C2 ?
TAAR1 ag: 14; TAAR1 antagonist: 59*

How did COc1ccc(C(=O)Nc2cc3c(cc2OC)CCCC3)cc1Br do in these assays?
TAAR1 ag: 13; OX1R antag-1: 9; TAAR1 antagonist: 9; GPR7 antagonist: -11; OX1R antag-2: 72*; CHO parental Ca: 31*

How did Cc1cc(C)nc(-n2nc(C)cc2NC(=O)CN2CCCC(C)C2)n1 (centres undefined) do in these assays?
TAAR1 ag: 11; OX1R antag-1: -6; TAAR1 antagonist: -10; GPR7 antagonist: -4; OX1R antag-2: 22; CHO parental Ca: -16

How did CCOC(=O)C1(Cc2ccccc2)CCN(Cc2cccc(OC)c2O)CC1 do in these assays?
TAAR1 ag: 7; OX1R antag-1: -14; TAAR1 antagonist: -22; GPR7 antagonist: -7; OX1R antag-2: 12; CHO parental Ca: -24

How did O=C(CCC1CCN(Cc2nccs2)CC1)Nc1ccccc1 do in these assays?
TAAR1 ag: 2; TAAR1 antagonist: 2

What do the screens show for `CC(C)C[C@H]1COc2cc(NCc3ccc(Cl)c(Cl)c3)ccc2S(=O)(=O)N1`?
TAAR1 ag: 26; TAAR1 antagonist: 37

How did Nc1ccc(-c2c3ccc(=O)cc-3oc3cc(O)ccc23)c(C(=O)O)c1 do in these assays?
OX1R antag-1: 87*; OX1R antag-2: 63*; CHO parental Ca: 58*

How did Cc1cc(C(=O)CSc2nc3ccc(Cl)cc3[nH]2)c(C)n1CC1CCCO1 (centres undefined) do in these assays?
TAAR1 ag: 12; OX1R antag-1: 42; TAAR1 antagonist: 43; GPR7 antagonist: 0; OX1R antag-2: 88*; CHO parental Ca: 45*

Results for CC(Oc1ccccc1)C(=O)N1CCN=C1SCc1cccc(F)c1 (centres undefined) ?
TAAR1 ag: 9; OX1R antag-1: -17; TAAR1 antagonist: 10; GPR7 antagonist: 11; OX1R antag-2: 9; CHO parental Ca: -12

How did O=C(CNC(=O)c1ccccn1)N=Nc1c(O)[nH]c2ccccc12 do in these assays?
TAAR1 ag: 2; OX1R antag-1: 5; TAAR1 antagonist: 10; GPR7 antagonist: -12; OX1R antag-2: 71*; CHO parental Ca: 3

How did C=CCNC(=S)N(C)[C@H]1C[C@H]2c3[nH]c4c(-c5ccccc5)cccc4c3CCN2C(=O)[C@H]1[C@H](C)O do in these assays?
TAAR1 ag: 15; TAAR1 antagonist: 38

How did CCOC(=O)N1CCN(S(=O)(=O)c2cc(OCC(=O)NC3CCCCC3)c(C)cc2Cl)CC1 do in these assays?
TAAR1 ag: 20; OX1R antag-1: -29; TAAR1 antagonist: 21; GPR7 antagonist: 1; OX1R antag-2: -1; CHO parental Ca: -16

What do the screens show for `O=C1CCCN1CCCNc1ncccc1[N+](=O)[O-]`?
TAAR1 ag: -2; OX1R antag-1: -8; TAAR1 antagonist: -10; GPR7 antagonist: -6; OX1R antag-2: 43*; CHO parental Ca: 6
